Assay [1] addresses Beta-2 adrenergic receptor (Cavia porcellus) (UniProt Q8K4Z4).
For assay [2], the species on record is Homo sapiens. The assay is described as follows: Compound was evaluated for the inhibition of U-46,619-induced human platelet aggregation (Antiaggregatory activity). The class given is functional. In outline:
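Washed human platelets (ACD blood from aspirin-free donors, apyrase-washed, resuspended in calcium-containing modified Tyrode's pH 7.4, 3×10^8/mL) preincubated with vehicle or drug 3 min at 37 °C, then challenged with the minimum U46619 dose (0.8-2.0 μM) giving maximal irreversible aggregation; turbidometric readout ≥2 min; IC50 from % inhibition vs log concentration plots; mean ± SEM, 3-4 donors.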

Assay [3] addresses Beta-1 adrenergic receptor (Cavia porcellus) (UniProt B0FL73).
The species entered for assay [4] is Homo sapiens. The assay is described as follows: Compound was evaluated for the secretion of [14C]- Serotonin (Antisecretory activity). The class given is functional. In a few lines: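 [14C]serotonin release measured in the same U46619-challenged washed human platelet samples as aggregation: supernatant radioactivity after 10000g 30 s spin, scintillation counting, relative to total after lysis; net U46619-evoked release as % of total; IC50 from % inhibition of maximal release vs log concentration; mean ± SEM, ≥3 preparations.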

This passage reports pD2 and IC50 results from ChEMBL document CHEMBL1123361, “Syntheses and beta-adrenergic agonist and antiaggregatory properties of N-substituted trimetoquinol analogues” (J Med Chem, 1986).

In general, IC50 refers to the midpoint of a concentration-inhibition curve.

Chain of Beta-1 adrenergic receptor (Cavia porcellus) (B0FL73 1-467): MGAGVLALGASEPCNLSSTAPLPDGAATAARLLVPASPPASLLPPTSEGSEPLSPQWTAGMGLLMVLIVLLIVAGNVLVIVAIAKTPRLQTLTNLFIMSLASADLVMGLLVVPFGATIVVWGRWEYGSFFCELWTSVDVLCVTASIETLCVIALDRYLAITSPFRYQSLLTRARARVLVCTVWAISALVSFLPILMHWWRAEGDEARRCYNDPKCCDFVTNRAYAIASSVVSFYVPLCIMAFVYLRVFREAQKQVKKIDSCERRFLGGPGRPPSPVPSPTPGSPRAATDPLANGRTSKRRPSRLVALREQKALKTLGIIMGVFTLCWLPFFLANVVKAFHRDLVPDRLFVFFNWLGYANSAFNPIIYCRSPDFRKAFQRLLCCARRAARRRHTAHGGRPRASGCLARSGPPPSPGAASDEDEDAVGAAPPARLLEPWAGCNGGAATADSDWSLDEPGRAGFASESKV
Chain of Beta-2 adrenergic receptor (Cavia porcellus) (Q8K4Z4 whole entry, looked up): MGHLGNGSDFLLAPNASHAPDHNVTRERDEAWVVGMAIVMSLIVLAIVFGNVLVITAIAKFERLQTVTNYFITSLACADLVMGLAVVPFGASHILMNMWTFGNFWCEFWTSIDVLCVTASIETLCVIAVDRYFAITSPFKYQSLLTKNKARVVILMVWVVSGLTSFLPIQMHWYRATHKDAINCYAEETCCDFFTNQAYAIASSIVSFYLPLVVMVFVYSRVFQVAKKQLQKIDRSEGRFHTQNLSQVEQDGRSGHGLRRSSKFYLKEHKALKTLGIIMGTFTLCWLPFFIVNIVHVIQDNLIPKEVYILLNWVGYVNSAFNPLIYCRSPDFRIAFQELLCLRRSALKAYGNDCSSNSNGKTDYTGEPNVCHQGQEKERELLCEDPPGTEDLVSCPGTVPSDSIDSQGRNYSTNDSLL

On to `COc1cc(CC2c3cc4c(cc3CCN2CCCl)OS(=O)O4)cc(OC)c1OC` (stereo not drawn), for which the pD2 in assay [1] was 5.58; in assay [3], 5.24. In addition, the IC50 in the assay filed under Homo sapiens [2] was found to be 64.2 µM; in the assay listed under Homo sapiens [4], 166 µM.

`COc1cc(C[C@H]2NCCc3cc(O)c(O)cc32)cc(OC)c1OC`: the pD2 was determined as 5.63 in assay [1] and 5.58 in assay [3]. The half-maximal inhibitory concentration (IC50) in the assay filed under Homo sapiens [2] amounted to 0.71 µM; in the assay listed under Homo sapiens [4] it was 0.55 µM.

Turning to `COc1cc(CC2c3cc(O)c(O)cc3CCN2Cc2ccccc2)cc(OC)c1OC` (stereo not drawn), the pD2 worked out at 5.34 in assay [1] and 4.34 in assay [3]. The IC50 in the assay listed under Homo sapiens [2] was determined as 21.2 µM; in the assay filed under Homo sapiens [4] it was 96.5 µM.

`COc1cc(CC2c3cc(O)c(O)cc3CCN2C)cc(OC)c1OC` (stereo not drawn): the values for the pD2 in assay [1] and in assay [3] were 6.05 and 5.89, respectively.

With `COc1cc(CC2c3cc(O)c(O)cc3CCN2CCCl)cc(OC)c1OC` (stereo not drawn), the pD2 in assay [1] was 5.34; in assay [3], 4.88. The half-maximal inhibitory concentration (IC50) in the assay filed under Homo sapiens [2] worked out at 86.6 µM; in the assay listed under Homo sapiens [4], 162 µM.

Consider `COc1cc(C[C@@H]2NCCc3cc(O)c(O)cc32)cc(OC)c1OC`, for which the pD2 in assay [1] was found to be 7.23; in assay [3] it was 7.26. Moreover, the figures for the IC50 in the assay listed under Homo sapiens [2] and in the assay listed under Homo sapiens [4] were 19.3 µM and 24.5 µM, respectively.

For the molecule `COc1cc(CC2NCCc3cc(O)c(O)cc32)cc(OC)c1OC` (stereo not drawn), the pD2 in assay [1] turned out to be 6.96; in assay [3], 7.1.

As for `COc1cc(CC2c3cc(O)c(O)cc3CCN2CCO)cc(OC)c1OC` (stereo not drawn), the pD2 in assay [1] was 5.73; in assay [3], 5.35. Also, the IC50 in the assay listed under Homo sapiens [2] came out at 71.6 µM; in the assay listed under Homo sapiens [4] it was 116 µM.
